Screens from PubChem.
This is a sample that favours compounds with a hit; in the whole collection about 4.6% have one here.
OX1R antag-1 – antagonists of human orexin 1 receptor (OX1R) | 1.8% of 330,000 active | AID 485270, 2010 | OX1R-expressing cells, FRET antagonist read-out | inhibition, % at 6.6 µM; in the data active = inhibition mostly above about 38%, no sharp cut-off; inactive = mostly below about 40%;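 note: 0% = agonist challenge alone and 100% = reference antagonist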
Target sequence (O43613 whole entry, looked up): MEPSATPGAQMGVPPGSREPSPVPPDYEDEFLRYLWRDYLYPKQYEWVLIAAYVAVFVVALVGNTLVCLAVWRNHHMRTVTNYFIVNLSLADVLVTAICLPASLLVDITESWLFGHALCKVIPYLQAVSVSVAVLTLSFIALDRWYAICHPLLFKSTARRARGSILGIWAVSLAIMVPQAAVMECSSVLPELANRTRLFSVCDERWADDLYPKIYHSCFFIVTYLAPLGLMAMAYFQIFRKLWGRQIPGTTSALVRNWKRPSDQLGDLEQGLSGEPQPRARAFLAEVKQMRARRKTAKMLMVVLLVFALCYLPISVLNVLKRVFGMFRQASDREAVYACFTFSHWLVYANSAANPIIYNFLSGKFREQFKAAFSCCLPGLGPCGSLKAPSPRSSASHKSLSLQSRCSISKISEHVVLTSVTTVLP
TAAR1 ag – human TAAR1 agonists, primary screen, Fluo-8 calcium fluorescence, CHO RD-HGA16 cells. activation, % at 3 µM. vehicle wells 0%, saturating PEA agonist 100%. AID 624467, 2012. 0.99% of 360,000 active. Trace amine-associated receptor 1 (Homo sapiens), Q96RJ0;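 active = activation above the mean activation of all test compounds in the run plus 3 SD, cut at about 38% in these data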
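System: CHO-derived RD-HGA16 cells with stable Gα16 and human TAAR1 / Times: 17-24 h plating, Fluo-8 75 min 37 °C, 30 min RT / Technique: calcium-sensitive Fluo-8 signal, excitation 470-495, emission 515-575 nm / Measure: % activation relative to PEA EC100 response / Benchmarks: DMSO and PEA EC100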
OX1R antag-2 – OX1R (HCRTR1) antagonists, primary screen, fluorescence, CHO/OX1R cells, Fluo-8 calcium, orexin A; Fluo-8 calcium fluorescence; inhibition, % at 5 µM; 0.43% of 330,000 active;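 active = inhibition above its plate's threshold, mean inhibition of all tested compounds on the plate plus 3 SD, cut at about 37% in these data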;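 note: 0% = orexin A challenge wells and 100% = SB-334867-A antagonist wells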
GPR7 antag – GPR7 receptor antagonists, primary screen, cell-based, fluorescence, single concentration; GPR7-expressing cells, fluorescence antagonist assay; inhibition, % at 4.4 µM; 1.1% of 290,000 active; AID 1861, 2009; in the data active = inhibition above about 16%, passing the limit was not always enough;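 note: cells stimulated with the agonist NPW; 0% = agonist with vehicle and 100% = vehicle without agonist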
TAAR1 antag – human TAAR1 antagonists, primary screen, Fluo-8 calcium fluorescence, CHO RD-HGA16 cells; 1.5% of 360,000 active; antagonist; Trace amine-associated receptor 1 (Homo sapiens), Q96RJ0; inhibition, % at 3 µM; AID 624466, 2012;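 active = inhibition above a per-plate cutoff, the mean inhibition of test compounds on that plate plus 3 SD, cut at about 49% in these data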;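 note: 0% = DMSO plus EC80 beta-PEA response and 100% = DMSO alone without agonist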
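Test system – hTAAR1-expressing CHO RD-HGA16 cells, Gα16-coupled · Reagent – β-PEA at EC80 concentration, post-compound challenge · Compound dosing – 3 µM, single point · Timing – 140 s kinetic read after compound, 140 s after agonist · Detection – Fluo-8 intracellular calcium dye fluorescence, real-time kinetic reads · Control set – DMSO and EC80 PEA controls · Repeats – n of 1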
CHO parental Ca – ATP-evoked calcium signal inhibitors, parental CHO, primary screen, counter-screen for OX1R antagonist project, cell-based, fluorescence, Fluo-8 calcium dye. inhibition, % at 5.6 µM. parental CHO-K1, ATP-induced calcium, Fluo-8 fluorescence. 0.63% of 330,000 active;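 active = inhibition above that plate's mean sample inhibition plus 3 SD, cut at about 26% in these data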;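 note: 0% = ATP-challenged DMSO wells and 100% = DMSO wells without ATP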
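Test system: untransfected parental CHO cell line; also added: ATP stimulus; dosing: 5.6 µM, single dose; signal: calcium-sensitive Fluo-8 fluorescence; measure: percent inhibition of ATP-evoked calcium rise, normalized to controls; benchmarks: low control ATP plus DMSO, high control DMSO only; replication: one well per compound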
Active calls of the source: *; x = not tested or not shown.

SMILES	OX1R antag-1	TAAR1 ag	OX1R antag-2	GPR7 antag	TAAR1 antag	CHO parental Ca
N=c1c(C(=O)NCCN2CCOCC2)cc2c(=O)n3ccccc3nc2n1CCc1ccccc1	62*	16	1	24	-13	-7
COc1ccccc1-c1cn(CC[C@@H]2CC[C@H](NC(=O)C3CCC3)[C@@H](CO)O2)nn1	x	0	x	x	1	x
COCCn1c2nc(=O)n(-c3ccccc3)c(=O)c-2nc2ccccc21	x	59*	x	x	20	x
CN(CC(=O)Nc1cccc(F)c1)C(=O)c1ccccc1OCC(=O)Nc1cccc(C(F)(F)F)c1	17	19	-2	x	82*	-20
Cc1ccccc1NC(=O)c1ccc([N+](=O)[O-])o1	70*	1	-4	-8	6	4
CN(CCc1ccccn1)C(=S)Nc1ccc(Cl)c(Cl)c1	24	31	-28	-2	0	-29
COc1ccc(N=C(N)SCc2ccccn2)cc1	-6	7	-8	12	-18	-14
NC(=O)[C@@H]1CCCN1C(=O)[C@H]1O[C@@H](n2ccc(N)nc2=O)[C@H](O)[C@@H]1O	x	2	x	x	5	x
O=C(OCC(=O)N1CCCCCC1)c1ccc([N+](=O)[O-])cc1Cl	46*	7	-26	-1	3	2
COc1ccc(-c2nn3c(-c4ccc(F)cc4)nnc3s2)cc1	8	-1	-14	20	-5	-6
CN(C)c1ccc(NC(=O)c2sc(SCC(=O)Nc3nccs3)nc2N)cc1	15	20	22	-6	67*	0
COc1ccc(/C=C/C(=O)c2cc(Br)ccc2O)cc1OC	-1	8	-30	2	5	-21
Cc1ccccc1C(=O)N1CCN(c2ccc(NC(=O)Cc3ccccc3)cc2)CC1	17	2	-20	-5	-8	-1
CC(=O)C(=Nc1ccccc1Cl)NNc1ccc(Cl)cc1	77*	5	-17	-7	8	-3
CCN(C[C@H]1N[C@@](CC)(C(=O)OC)[C@H]2C(=O)N(Cc3ccccc3)C(=O)[C@@H]12)C(=O)c1ccc(C)cc1	9	11	-14	x	50*	-19
Cc1ccc(S(=O)(=O)Nc2cccc3cccnc23)cc1	19	5	27	9	27	42*
O=C(Nc1cccc(-c2nc3cccnc3s2)c1)c1ccco1	64*	11	6	-18	34	-15
O=C1c2cccc3c([N+](=O)[O-])ccc(c23)C(=O)N1c1nccs1	62*	-3	20	4	45	14
O=C(NCC1CCN(C(=O)C(=O)c2cc3ccccc3o2)CC1)c1cc(C(F)(F)F)cc(C(F)(F)F)c1	x	-2	x	x	-21	x
CCNS(=O)(=O)c1ccc(CCC(N)=O)cc1	8	7	0	19*	-6	-7
COC(=O)c1ccc2nc(-c3ccc(OC)c(OC)c3)c(Cc3ccccc3C(F)(F)F)n2c1	x	-1	x	x	-9	x
C=CCn1c(-c2cccs2)nc2ccccc21	52	3	-14	-10	-7	-7
CN(CC(=O)Nc1cccc(Cl)c1)S(=O)(=O)/C=C/c1ccccc1	x	-1	x	x	10	x
O=C(c1cnc(Cc2c[nH]c3ccccc23)c(I)c1)N1CCN(Cc2ccccc2)CC1	x	4	x	x	28	x
CC(=O)c1ccc(NC(=O)c2cccc(NC(=O)c3ccccc3)c2)cc1	-5	12	-20	-8	50*	5
CC(C)(C)c1ccc(NC(=O)c2cc(C3CCCN(S(=O)(=O)c4cccc5cccnc45)C3)on2)cc1 (stereo unspecified)	x	0	x	x	-1	x
